“And” between values parts separate entries of the source, which are not always exact repeats. Equal values may be shown once.
Key:
[1] = tested on: Mus musculus; experiment: Dose causing a neurological deficit in 50% of mice after ip administration.; type: functional
Procedure, shortened: (§1)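 Traction test in male Hilltop ICR-derived mice (19-30 g, groups of 8-10) just before electroshock, 15 min after ip or 30 min after oral dosing. Mice placed on a 16-gauge, 65-cm copper wire 40 cm above the table; deficit scored as failure to stay on for 10 s. ND50 with 95% limits by Litchfield-Wilcoxon.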

[2] = tested on: Mus musculus; experiment: Anticonvulsant activity in mouse maximal electroshock assay following i.p. administration.; type: functional; conditions: ip
Procedure, shortened: (§2)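 Male Hilltop ICR-derived mice (19-30 g), groups of 8-10, dosed ip with compound or aqueous vehicle. After 15 min pretreatment, a transcorneal 60-Hz, 50 mA shock was given for 0.2 s. Just before the shock, each mouse was tested on a horizontal wire (10 s). Quantal data were analysed by Litchfield-Wilcoxon to give ED50 with 95% confidence limits.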

[3] = tested on: Mus musculus; experiment: Protective index is defined as ND50 (i.p.) divided by MES ED50(i.p.); type: functional
Procedure, shortened: (§3)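 Ratio of ND50 from the wire traction test to MES ED50, both measured by the same route (ip or oral) in the same animals. Quantal dose-response data for each were evaluated by Litchfield-Wilcoxon.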

[4] = tested on: Mus musculus; experiment: Protective index defined as ND50 (p.o.) divided by MES ED50(op); type: functional; procedure, shortened: as §3
[5] = tested on: Mus musculus; experiment: Dose causing a neurological deficit in 50% of mice following p.o. administration.; type: functional; procedure, shortened: as §1
[6] = tested on: Mus musculus; experiment: Compound was evaluated for anticonvulsant activity by maximal electroshock assay(MES) in mice after po administration.; type: functional
Procedure, shortened: (§4)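 Male Hilltop ICR-derived mice (19-30 g), groups of 8-10, given compound or aqueous vehicle orally. The transcorneal 60-Hz shock (50 mA, 0.2 s) followed a 30 min pretreatment and a wire-hang neurological check (10 s). ED50 and 95% confidence limits were obtained from quantal data by the Litchfield-Wilcoxon method.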

[7] = (§5) Lethal dose was measured in mice after ip administration.; type: toxicity, organism-based; conditions: mouse, in vivo
Procedure, shortened: (§6)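 Male Simonsen ICR-derived mice (16-24 g), groups of three, given compound ip in increasing doses within a behavioral screen. Deaths counted on day 5, and LD50 estimated from 5-day survival. Quantal data analysed by the Litchfield-Wilcoxon method.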

[8] = tested on: Rattus norvegicus; experiment: Dose of compound causing a neurological deficit in 50% of rat after po administration.
[9] = tested on: Rattus norvegicus; experiment: Compound was evaluated for anticonvulsant activity by maximal electroshock assay(MES) in rat after po administration.
[10] = tested on: Mus musculus; experiment: Compound was evaluated for anticonvulsant activity by maximal electroshock assay(MES) in mice after po administration; 55-125; type: functional; procedure, shortened: as §4
[11] = tested on: Rattus norvegicus; experiment: Compound was evaluated for anticonvulsant activity by maximal electroshock assay(MES) in rat after ip administration; 14-33; type: functional
[12] = tested on: Rattus norvegicus; experiment: Compound was evaluated for anticonvulsant activity by maximal electroshock assay(MES) in rat after po administration; 30-125; type: functional
Procedure, shortened: (§7)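 Male Simonsen Sprague-Dawley-derived rats, 80-110 g, groups of 8-10, dosed with compound or aqueous vehicle; pretreatment 15 min after ip or 30 min after oral dosing. Transcorneal electroshock, 150 mA, 60 Hz, 0.2 s, given after the wire test. ED50 with 95% confidence limits from quantal data by Litchfield-Wilcoxon.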

[13] = tested on: Mus musculus; experiment: Dose of compound causing a neurological deficit in 50% of mice after ip administration; 80-115; type: functional; procedure, shortened: as §1
[14] = tested on: Rattus norvegicus; experiment: Dose of compound causing a neurological deficit in 50% of rat after ip administration; 119-211; type: functional
Procedure, shortened: (§8)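 Rats (Simonsen Sprague-Dawley-derived, 80-110 g, groups of 8-10) placed on a suspended 16-gauge, 65-cm copper wire just before electroshock. Deficit scored as inability to remain for 8 s. Pretreatment was 15 min ip or 30 min oral. Quantal data analysed by Litchfield-Wilcoxon to give ND50 with 95% limits.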

[15] = tested on: Mus musculus; experiment: Compound was evaluated for anticonvulsant activity by maximal electroshock assay(MES) in mice after ip administration; 31-39; type: functional; procedure, shortened: as §2
[16] = tested on: Rattus norvegicus; experiment: Dose of compound causing a neurological deficit in 50% of rat after po administration.; type: functional; procedure, shortened: as §8
[17] = tested on: Rattus norvegicus; experiment: Compound was evaluated for anticonvulsant activity by maximal electroshock assay(MES) in rat after ip administration; 0.6-6.6; type: functional
[18] = tested on: Mus musculus; experiment: Compound was evaluated for anticonvulsant activity by maximal electroshock assay(MES) in mice after po administration; 37-60; type: functional; procedure, shortened: as §4
[19] = tested on: Mus musculus; experiment: as §5; type: functional; procedure, shortened: as §6
[20] = tested on: Rattus norvegicus; experiment: Dose of compound causing a neurological deficit in 50% of rat after ip administration.; type: functional; procedure, shortened: as §8
[21] = tested on: Rattus norvegicus; experiment: Compound was evaluated for anticonvulsant activity by maximal electroshock assay(MES) in rat after po administration; 13-39; type: functional; procedure, shortened: as §7
[22] = tested on: Mus musculus; experiment: Compound was evaluated for anticonvulsant activity by maximal electroshock assay(MES) in mice after ip administration; 11-18; type: functional; procedure, shortened: as §2
[23] = tested on: Mus musculus; experiment: Dose of compound causing a neurological deficit in 50% of mice after ip administration; 66-92; type: functional; procedure, shortened: as §1

Cc1cc2cccc(C(=O)Cn3ccnc3)c2cc1C.Cl
ND50 [1]: >300 mg/kg
ED50 [2]: 80 mg/kg
PI [3]: >3.8

Cl.c1ccc2cc(C3(CCn4ccnc4)SCCS3)ccc2c1
ND50 [1]: 33 mg/kg
ED50 [2]: 15 mg/kg
PI [3]: 2.2

Cl.c1ccc2cc(CCn3ccnc3)ccc2c1
PI [4]: >2.1
ND50 [1]: 31 mg/kg
ND50 [5]: >100 mg/kg
ED50 [2]: 22 mg/kg
ED50 [6]: 47 mg/kg
LD50 [7]: > 100 mg/kg
ND50 [8]: >100 mg/kg
PI [3]: 1.4
ED50 [9]: 54 mg/kg

OC(Cn1ccnc1)c1ccc2ccccc2c1 (centres undefined)
LD50 [7]: > 300 mg/kg

OC(Cn1ccnc1)c1cccc2ccccc12 (centres undefined)
PI [4]: >3.7 and >4.8
ED50 [10]: 82 mg/kg
ED50 [11]: 24 mg/kg
ED50 [12]: 62 mg/kg
ND50 [5]: >300 mg/kg
ND50 [13]: 89 mg/kg
ND50 [14]: 153 mg/kg
LD50 [7]: > 300 mg/kg
ED50 [15]: 34 mg/kg
PI [3]: 2.6 and 6.4
ND50 [16]: >300 mg/kg

Cl.O=C(Cn1ccnc1)c1ccc2ccccc2c1 [NAFIMIDONE HYDROCHLORIDE]
PI [4]: >4.2
ED50 [17]: 1.7 mg/kg
ED50 [18]: 48 mg/kg
LD50 [19]: > 100 mg/kg
ND50 [20]: >100 mg/kg
ND50 [5]: >200 mg/kg
ED50 [21]: 26 mg/kg
ED50 [22]: 15 mg/kg
ND50 [23]: 83 mg/kg
ND50 [16]: >100 mg/kg

CCC1(c2ccccc2)C(=O)NC(=O)NC1=O [PHENOBARBITAL]
PI [4]: 1.9
ND50 [1]: 30 mg/kg
ND50 [5]: 36 mg/kg
ED50 [2]: 15 mg/kg
ED50 [6]: 19 mg/kg
LD50 [7]: > 100 mg/kg
PI [3]: 2
